Shown are actives, neighbours in structure and some others; about 2.6% of the full set was active somewhere.
SENP8 block-1: blocks human SENP8 cleavage of Nedd8 substrate | Q96LD8 | recombinant SENP8, Nedd8 substrate fluorescence | inhibition, % at 20 µM | 0.64% of 360,000 active | AID 602440; in the data active = inhibition mostly above about 40%, no sharp cut-off; inactive = mostly below about 27%
Target sequence (Q96LD8 whole entry, looked up): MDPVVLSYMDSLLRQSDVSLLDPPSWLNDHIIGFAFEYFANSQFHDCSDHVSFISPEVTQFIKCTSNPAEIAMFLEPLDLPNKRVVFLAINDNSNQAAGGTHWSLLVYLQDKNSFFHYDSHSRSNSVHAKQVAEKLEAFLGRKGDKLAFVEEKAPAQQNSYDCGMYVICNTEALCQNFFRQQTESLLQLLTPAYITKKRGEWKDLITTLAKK
SENP1 FRET inh: blocks the human SENP1 SUMO protease catalytic domain | recombinant SENP1 catalytic domain, CyPet-SUMO1-YPet FRET cleavage | Q9P0U3 | 0.21% of 360,000 active | inhibition, % at 10 µM;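 active = inhibition at least 30% at 10 µM, raw YFP signal under a set limit, fluorescence ratio 0.5 to 1.5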;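 note: 0% = enzyme with DMSO and 100% = no enzyme wells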
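Controls: no-enzyme wells low, DMSO-plus-enzyme wells high control. Test system: human recombinant His6-tagged SENP1 catalytic domain enzyme. Reagent: SFCypet-SUMO1-SFYpet FRET protein substrate, 25 nM final. Doses: one dose per compound, 10 µM, 0.5% DMSO. Detection: FRET, CFP and YFP emission. Timing: 50 min reaction at room temperature.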
SENP6 inh: blocks the human protease SENP6. Q9GZR1. Recombinant SENP6 catalytic domain, aminoluciferin luminescence. inhibition, % at 10 µM. 1.8% of 330,000 active;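 active = inhibition above about 50% at the single tested dose, limit read from the data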;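 note: plate controls were DMSO wells with enzyme for no effect and DMSO wells lacking enzyme for full effect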
Platelet DG rel: modulates dense granule release in human platelets; 0.22% of 300,000 active; human platelet-rich plasma, SFLLRN dense granule ATP release, luminescence; inhibition, %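 (compounds screened at 7.5 µM in platelet-rich plasma)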;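 active = mean replicate score, as percent of positive control, at or above 50; inconclusive = mean below 50 but at least one replicate at or above 50; inactive = mean and every replicate below 50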
SENP7 block: inhibitors of human SENP7 protease; Q9BQF6; recombinant SENP7, Z-RLRGG-aminoluciferin luminescence, 40 min; inhibition, % at 5 µM; 1.5% of 330,000 active; AID 434973;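 active = inhibition above about 50% at the single test dose, limit read from the data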;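 note: plate controls were DMSO with enzyme for no effect and no enzyme buffer wells for full effect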
Target sequence (Q9BQF6 706-1050 limits assumed): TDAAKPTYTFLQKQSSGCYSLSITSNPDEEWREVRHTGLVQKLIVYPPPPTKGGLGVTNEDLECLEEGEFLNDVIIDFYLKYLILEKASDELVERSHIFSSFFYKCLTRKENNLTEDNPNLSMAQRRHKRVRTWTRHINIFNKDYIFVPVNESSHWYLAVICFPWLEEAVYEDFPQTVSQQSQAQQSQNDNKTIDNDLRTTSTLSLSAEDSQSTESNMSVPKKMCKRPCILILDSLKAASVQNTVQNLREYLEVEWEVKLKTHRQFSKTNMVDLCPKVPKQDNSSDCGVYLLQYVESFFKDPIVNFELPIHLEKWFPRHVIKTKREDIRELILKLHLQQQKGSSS
SENP8 block-2: blocks the human protease SENP8. AID 2540. purified SENP8, Z-RLRGG-aminoluciferin cleavage, luminescence. inhibition, % at 10 µM. 1.2% of 330,000 active. Q96LD8; in the data active = inhibition above about 50%
Starred values were filed as active, the others as inactive.

What do the screens show for `O=c1cc(-c2ccc(O)c(O)c2)oc2cc(O[C@@H]3O[C@H](CO)[C@@H](O)[C@H](O)[C@H]3O)cc(O)c12`?
SENP8 block-1: 27; SENP1 FRET inh: 34*; SENP6 inh: 17; SENP7 block: -4; SENP8 block-2: 9

How did CC(C)(C)OC(=O)N1CCC[C@H]1c1nnc(SCc2ccc(Cl)cc2)o1 do in these assays?
SENP8 block-1: 10; SENP1 FRET inh: 2; SENP6 inh: -4; Platelet DG rel: 14; SENP7 block: 3; SENP8 block-2: 4

What do the screens show for `O=C(O)c1ccc(-n2[nH]c3c(c2=O)CCCC3)cc1`?
SENP8 block-1: 9; SENP1 FRET inh: 4; SENP6 inh: 0; Platelet DG rel: 3; SENP7 block: 1; SENP8 block-2: -7

How did Cn1c(-c2ncc(F)cc2F)cc2onc(-c3c(F)cccc3Cl)c2c1=O do in these assays?
SENP8 block-1: -30; SENP1 FRET inh: 1; SENP6 inh: -7; SENP7 block: 9; SENP8 block-2: 7

How did CN1/C(=C/C=C/c2n(C)c3cc([N+](=O)[O-])c([N+](=O)[O-])cc3[n+]2C)C(C)(C)c2ccccc21 do in these assays?
SENP8 block-1: 60*; SENP1 FRET inh: -27

Results for O=[N+]([O-])c1ccc(NC2CCN(Cc3ccccc3)CC2)c([N+](=O)[O-])c1 ?
SENP8 block-1: 28; SENP1 FRET inh: 1; SENP6 inh: -4; Platelet DG rel: 3; SENP7 block: -5; SENP8 block-2: 9

Results for Cc1ccnc(NC(=O)c2cccc(S(=O)(=O)N3CCCc4ccccc43)c2)c1 ?
SENP8 block-1: 5; SENP1 FRET inh: 1; SENP6 inh: 1; Platelet DG rel: -7; SENP7 block: -3; SENP8 block-2: -2

How did CCCCCC(=O)N1CCN(CCN=CC2=C(O)CC(c3ccc(OC)cc3)CC2=O)CC1 (centres undefined) do in these assays?
SENP8 block-1: 12; SENP1 FRET inh: 1; SENP6 inh: -5; Platelet DG rel: -3; SENP7 block: 3; SENP8 block-2: 2

Results for COc1ccc(OC2OC3COC(c4ccco4)OC3C(O)C2NC(C)=O)cc1 (centres undefined) ?
SENP8 block-1: 20; SENP1 FRET inh: -1; SENP6 inh: -6; Platelet DG rel: -3; SENP7 block: 2; SENP8 block-2: 3

How did CCCCn1c2c(c(=N)c3ccccc31)CCC2 do in these assays?
SENP8 block-1: 11; SENP1 FRET inh: 2; SENP6 inh: -10; Platelet DG rel: 123*; SENP7 block: -4; SENP8 block-2: 3

How did O=[N+]([O-])c1ccc(N/N=C/c2ccc(O)c(O)c2O)c(S(=O)(=O)N2CCOCC2)c1 do in these assays?
SENP8 block-1: 90*; SENP1 FRET inh: 7; SENP6 inh: 38; Platelet DG rel: 3; SENP7 block: 16; SENP8 block-2: 15

How did O=C(Nc1nc2cc3c(cc2s1)OCCO3)c1cccs1 do in these assays?
SENP8 block-1: -385; SENP1 FRET inh: 1; SENP6 inh: 96*; Platelet DG rel: 31; SENP7 block: 98*; SENP8 block-2: 94*

What do the screens show for `COc1cc(C(=O)Nc2nc3ccccc3[nH]2)cc(OC)c1OC`?
SENP8 block-1: -2; SENP1 FRET inh: 0; SENP6 inh: -9; Platelet DG rel: -2; SENP7 block: 4; SENP8 block-2: 2

What do the screens show for `O=C(COC(=O)c1ccc([N+](=O)[O-])o1)NC1CCCC1`?
SENP8 block-1: 40*; SENP1 FRET inh: -1; SENP6 inh: 13; SENP7 block: 4; SENP8 block-2: 5

How did CCOC(=O)CC1C(=O)NCCN1c1nc2ccc(C)cn2c(=O)c1/C=C1\SC(=S)N(CC(C)C)C1=O (centres undefined) do in these assays?
SENP8 block-1: 48*; SENP1 FRET inh: -14; SENP6 inh: -4; Platelet DG rel: 4; SENP7 block: 12; SENP8 block-2: -2

Results for Cc1ncc(CN2CCC(N3CCC(C(=O)N4CCCC4)CC3)CC2)s1 ?
SENP8 block-1: -1; SENP1 FRET inh: -1; SENP6 inh: -10; Platelet DG rel: 55*; SENP7 block: 3; SENP8 block-2: -7

Results for COc1cccc(NC2=C(NCCO)C(=O)c3ccccc3C2=O)c1 ?
SENP8 block-1: 54*; SENP1 FRET inh: 0; SENP6 inh: 20; Platelet DG rel: 7; SENP7 block: 6; SENP8 block-2: 23

Results for CC(C)(C)OC(=O)N[C@@H](Cc1ccccc1)C(=O)N1CCC(C(=O)NCC(=O)O)CC1 ?
SENP8 block-1: 14; SENP1 FRET inh: 2; SENP6 inh: -11; SENP7 block: -4; SENP8 block-2: -1

Results for O=c1cc(CSc2ccccc2)nc(-c2ccccc2)[nH]1 ?
SENP8 block-1: 9; SENP1 FRET inh: -1; SENP6 inh: -34; Platelet DG rel: -8; SENP7 block: 0; SENP8 block-2: 2

What do the screens show for `CN1/C(=C/c2cc[n+](C)c3ccccc23)C=Cc2ccccc21`?
SENP8 block-1: 58*; SENP1 FRET inh: -3

What do the screens show for `CCN(CC)c1ccc(N2C(=O)CSC2=S)cc1`?
SENP8 block-1: 55*; SENP1 FRET inh: 7; SENP6 inh: 7; Platelet DG rel: -3; SENP7 block: 14; SENP8 block-2: 3

Results for COC(=O)Nc1ccc(S(=O)(=O)N2CCC(C(=O)NC3CCCCC3)CC2)cc1 ?
SENP8 block-1: 0; SENP1 FRET inh: 3; SENP6 inh: -18; Platelet DG rel: 10; SENP7 block: -4; SENP8 block-2: -6

What do the screens show for `Nc1ccc2c(c1)C(=NO)c1ccccc1-2`?
SENP8 block-1: 15; SENP1 FRET inh: -8

How did CCN(CC)S(=O)(=O)c1ccc(NC(=O)c2ccc(Cl)nc2)cc1 do in these assays?
SENP8 block-1: -4; SENP1 FRET inh: 3; SENP6 inh: -11; Platelet DG rel: -1; SENP7 block: 0; SENP8 block-2: -3

How did CCOC(=O)c1cccc(N/C=C/C(=O)c2ccc(OC)c(OC)c2)c1 do in these assays?
SENP8 block-1: -496; SENP1 FRET inh: -91; SENP6 inh: -5; Platelet DG rel: -2; SENP7 block: -6; SENP8 block-2: -19

How did Cc1nc2cc(NCc3nc4ccccc4n3Cc3ccccc3)ccc2n1C do in these assays?
SENP8 block-1: -37; SENP1 FRET inh: -18; SENP6 inh: 42; Platelet DG rel: 6; SENP7 block: -1; SENP8 block-2: 27

Results for COc1ccccc1C(O)c1ncc(-c2ccc(Cl)cc2)[nH]1 (centres undefined) ?
SENP8 block-1: 18; SENP1 FRET inh: 2

Results for CC(C)N1CCC1(C)C(=O)Nc1cccc2ccccc12 (centres undefined) ?
SENP8 block-1: -8; SENP1 FRET inh: -1

Bioassay records as filed in PubChem BioAssay.
